Measured values reported in ChEMBL document CHEMBL1158765, “Cyclic peroxides derived from the marine sponge Plakortis simplex” (J Nat Prod, 2005).
In brackets after ≈: the same amount, converted by molar mass.

What was measured:
Format in all cases: functional, cell-based
[1] = Antitumor activity against human UXF 1138L cells
Outline: (§1)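 Human tumor cell lines derived from patient tumors grown subcutaneously in NMRI nu/nu mice, cultured as monolayers and exposed to test compounds. Surviving cells were stained with a fluorescent dye. Doubling times 24-35 h. IC50 taken from concentration-dependent T/C values. Where not reached within the test range, IC extrapolated by linear regression if within 3-fold of the highest concentration.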

[2] = Antitumor activity against human GXF251L cells; settings: GXF 251L; outline: as §1
[3] = Antitumor activity against human RXF 486L cells; outline: as §1
[4] = Antitumor activity against human LXF 529L cells; outline: as §1
[5] = Antitumor activity against human MEXF 642NL cells; outline: as §1
[6] = Antitumor activity against human MAXF 401NL cells; outline: as §1

For `CCCCCC[C@@]1(CC)C=C(CC)[C@@H](CC(=O)OC)OO1` (relative stereo), which IC50 [1] is on record?
Its IC50 is 14.4 mg/L (≈ 48.3 µM).

And the IC50 [2]?
The IC50 was 8.3 mg/L (≈ 27.8 µM).

And the IC50 [3]?
The IC50 was 14.1 mg/L (≈ 47.2 µM).

And the IC50 [4]?
Its IC50 is 7.7 mg/L (≈ 25.8 µM).

And the IC50 [5]?
The IC50 was 7.2 mg/L (≈ 24.1 µM).

With `CCCCC[C@@]1(CC)C=C(CC)[C@@H](CC(=O)OC)OO1` (relative stereo) as the compound, how does the IC50 [1] read?
Its IC50 is greater than 10 mg/L.

And the IC50 [2]?
The IC50 was greater than 10 mg/L.

What about the IC50 [6] of the same compound?
Its IC50 is greater than 10 mg/L.

And the IC50 [3]?
The IC50 was greater than 10 mg/L.

What about the IC50 [4] of the same compound?
The IC50 was greater than 10 mg/L.

What about the IC50 [5] of the same compound?
The IC50 was greater than 10 mg/L.
